Measured values collected from several papers.
Organism: Escherichia coli
Observed: microbial growth

SMILES	test	test system	setting	MIC
Cc1ccc(C)n1-c1ccc(-c2nnc(-c3ccc(O)cc3)[nH]2)cc1	broth dilution	ATCC10536	18 h	250 µg/mL
COc1c(C)c(OC(C)=O)c(C)c(O)c1C(=O)/C=C/c1ccccc1	broth dilution	ATCC25922	–	5000 µg/mL
CC(=O)Nc1ncc([N+](=O)[O-])s1	–	–	–	< 50 µM
CC(C)Oc1c(NC(=O)c2ccc(NC(=O)[C@H](CC(N)=O)NC(=O)c3ccc(NC(=O)c4cc(C#N)cn4C)cc3)cc2)ccc(C(=O)Nc2ccc(C(=O)O)cc2)c1O	–	DSM1116	–	≤ 0.03 µg/mL
Cc1ccc2nc(-c3c4ccccc4cc4ccccc34)[nH]c2c1	broth dilution	ATCC25922	–	128 µg/mL
O=C(CCc1cc(O)c(O)c(O)c1)NCCCCCCCC[P+](c1ccccc1)(c1ccccc1)c1ccccc1.[Br-]	broth dilution	ATCC25922	18 h	> 32 µg/mL
Cc1ccccc1NCc1ccc(Oc2ccccn2)cc1	–	–	–	> 25 µg/mL
CC(C)Oc1c(NC(=O)c2ccc(NC(=O)[C@H](CC(N)=O)NC(=O)c3ccc(NC(=O)c4ccc(F)cc4)cc3)cc2)ccc(C(=O)Nc2ccc(C(=O)O)cc2)c1O	–	DSM1116	–	0.5 µg/mL
N=C(N)c1ccc(OCc2ccccc2COc2ccc(C(=N)N)cc2)cc1	broth dilution	BW25113	–	> 200 µg/mL
CC(C)Oc1c(NC(=O)c2ccc(NC(=O)[C@H](CC(N)=O)NC(=O)c3ccc(NC(=O)c4ccc([N+](=O)[O-])cc4)cc3)cc2)ccc(C(=O)Nc2ccc(C(=O)O)c(F)c2)c1O	–	DSM1116	–	1 µg/mL
Cc1ccc2nc(-c3ccc(Cl)c(Cl)c3)[nH]c2c1	broth dilution	ATCC25922	–	32 µg/mL
C/C(O)=C1\C(=O)C(CC(C)C)N(C(=O)CCCCCc2ccccc2)C1=O (stereo not drawn)	–	K12, K12	–	> 200 µg/mL
N=C(N)c1ccc(OCc2ccc(Br)cc2COc2ccc(C(=N)N)cc2)cc1	–	BW25113	–	≥ 100 µg/mL
Cc1c(CN(C)C(=O)/C=C/c2cnc3c(c2)CC(NC(=O)OC(C)(C)C)C(=O)N3)oc2ccccc12 (stereo not drawn)	broth dilution	BAA2340	clinical isolate	> 32 µg/mL
C[C@@H](O)[C@H]1C(=O)N2C(C(=O)O)=C(S[C@@H]3CN[C@H](C(=O)N(C)C)C3)[C@H](C)[C@H]12	broth dilution	ATCC25922	–	≤ 0.125 µg/mL
C=CCOc1c(C)c(O)c(C(=O)/C=C/c2ccccc2)c(OC)c1C	broth dilution	ATCC25922	–	5000 µg/mL
CC1(C)S[C@@H]2[C@H](NC(=O)[C@H](N)c3ccccc3)C(=O)N2[C@H]1C(=O)O	broth dilution	ATCC25922	16 h	0.3 µg/mL
COc1c(C)c(OCc2ccccc2)c(C)c(O)c1C(=O)/C=C/c1ccccc1	broth dilution	ATCC25922	–	5000 µg/mL
N=C(N)c1ccc(OCc2ccc(-c3ccccc3)cc2COc2ccc(C(=N)N)cc2)cc1	broth dilution	ATCC25922	–	200 µg/mL
CC1=NN(CNc2ccc(Cl)cc2)C(=O)C1=NNn1c(-c2ccccc2)nc2ccccc2c1=O	broth dilution	–	24 h	51.5 µM
CNc1cccc2cc(C(=O)Nc3ccc(C(=O)O)cc3)c(=O)[nH]c12	broth dilution	ATCC25922	–	64 µg/mL
O=C(Nc1ccc([N+](=O)[O-])cc1F)c1ccccc1O	broth dilution	ATCC25922	–	> 64 µg/mL
Cc1ccc2nc(-c3ccc(Cl)cc3Cl)[nH]c2c1	broth dilution	ATCC25922	–	64 µg/mL
O=C1NN=C(N=Cc2ccc(O)cc2O)C1=NNn1c(-c2ccccc2)nc2ccccc2c1=O	broth dilution	–	24 h	53.5 µM
CC1(C)S[C@@H]2[C@H](NC(=O)[C@H](N)c3ccccc3)C(=O)N2[C@H]1C(=O)O	broth dilution	MG1655	–	4 µg/mL
Cc1ccc(C)n1-c1ccc(-c2nnc(-c3ccccc3[N+](=O)[O-])[nH]2)cc1	broth dilution	ATCC10536	18 h	250 µg/mL
CC(C)Oc1c(NC(=O)c2ccc(NC(=O)[C@H](CC(N)=O)NC(=O)c3ccc(NC(=O)c4ccc5c(c4)COC5=O)cc3)cc2)ccc(C(=O)Nc2ccc(C(=O)O)cc2)c1O	–	DSM1116	–	≤ 0.03 µg/mL

SMILES	test	test system	setting	MIC
N=C(N)c1ccc(OCCC(CCOc2ccc(C(=N)N)cc2)c2ccccc2)cc1 (stereo not drawn)	broth dilution	BW25113	–	> 200 µg/mL
C=CCn1c(-c2ccc(OC)c(OC)c2)nc2ccccc21	broth dilution	ATCC25922	–	128 µg/mL
Cn1c(SCc2ccc(Cl)cc2)nnc1-c1cncc(C#Cc2ccccc2)c1	–	–	–	≥ 20 µg/mL
C[C@@H](O)[C@H]1C(=O)N2C(C(=O)O)=C(SCCN=CN)C[C@H]12	broth dilution	KCTC1682	16 h	0.5 µM
N=C(N)c1ccc(OCc2cccc(COc3ccc(C(=N)N)cc3)c2)cc1	–	BW25113	–	> 200 µg/mL
CC(C)Oc1c(NC(=O)c2ccc(NC(=O)[C@H](CC(N)=O)NC(=O)c3ccc(C#Cc4ccc(C#N)cc4)cc3)cc2)ccc(C(=O)Nc2ccc(C(=O)O)cc2)c1O	–	DSM1116	–	0.06 µg/mL
N=C(N)c1ccccc1OCc1ccccc1COc1ccccc1C(=N)N	broth dilution	BW25113	–	> 200 µg/mL
CCCCCCC/C=C/C(=O)N1C(=O)/C(=C(\O)CCCC)C(=O)C1CC(C)C (stereo not drawn)	–	K12, K12	–	> 200 µg/mL
N=C(N)c1ccc(OCCCCCOc2ccc(C(=N)N)cc2)cc1	broth dilution	BW25113	–	200 µg/mL
CNC(C)C1CCC(N)C(OC2C(N)CC(N)C(OC3OCC(C)(O)C(NC)C3O)C2O)O1 (stereo not drawn)	broth dilution	ATCC25922	–	0.5 µg/mL
CCCCCCC#Cc1cncc(-c2nnc(SCc3ccc(Cl)cc3)n2C)c1	–	–	–	≥ 20 µg/mL
CC(NCCCNC(=O)c1ccc(Cl)s1)c1cc2cc(Br)ccc2[nH]1 (stereo not drawn)	broth dilution	ATCC25922	–	32 µg/mL
COc1ccc(NCc2ccc(Oc3ccccn3)cc2)cc1	–	–	–	> 25 µg/mL
N=C(N)c1ccc(OCc2cc(Br)cc(COc3ccc(C(=N)N)cc3)c2)cc1	–	BW25113	–	> 100 µg/mL
Clc1ccc(NCc2ccc(Oc3ccccn3)cc2)cc1	–	–	–	> 50 µg/mL
O=[N+]([O-])c1ccc(-c2nc3cc(F)ccc3[nH]2)o1	broth dilution	ATTC25922	–	4 µg/mL
CC(C)Oc1c(NC(=O)c2ccc(NC(=O)[C@H](CC(N)=O)NC(=O)c3cccc(-c4cccc(C#N)c4)c3)cc2)ccc(C(=O)Nc2ccc(C(=O)O)cc2)c1O	–	DSM1116	–	> 64 µg/mL
Clc1ccc(-c2nc3ccccc3n2Cc2ccccc2)cc1Cl	broth dilution	ATCC25922	–	64 µg/mL
CC(C)Oc1c(N)ccc(C(=O)Nc2ccc(C(=O)N[C@@H](CC(N)=O)C(=O)Nc3ccc(C(=O)Nc4ccc(C(=O)Nc5ccc(C(=O)O)cc5)c(O)c4OC(C)C)cc3)cc2)c1O	–	DSM1116	–	2 µg/mL
Fc1cccc(Cl)c1-c1nc2ccccc2[nH]1	broth dilution	ATCC25922	–	64 µg/mL
CO[C@@H](C(N)=O)[C@H](NC(=O)c1ccc(NC(=O)c2ccc(C#N)cc2)cc1)C(=O)Nc1ccc(C(=O)Nc2ccc(C(=O)Nc3ccc(C(=O)O)cc3)c(O)c2OC(C)C)cc1	–	DSM1116	–	< 0.03 µg/mL
CCCCCCC/C=C/C(=O)N1C(=O)/C(=C(/C)O)C(=O)C1CO (stereo not drawn)	–	K12, K12	–	> 200 µg/mL
Cc1ccc2nc(-c3ccco3)n(Cc3ccccc3)c2c1	broth dilution	ATCC25922	–	128 µg/mL
O=C(CCCCCC[P+](c1ccccc1)(c1ccccc1)c1ccccc1)Nc1ccc(O)c(O)c1.[Br-]	broth dilution	ATCC25922	18 h	> 32 µg/mL
COc1ccc(-c2nc3ccc(C)cc3[nH]2)cc1O	broth dilution	ATCC25922	–	64 µg/mL
CCCCCCC/C=C/C(=O)N1CC(=O)/C(=C(\C)O)C1=O	–	K12, K12	–	> 200 µg/mL
Cc1cc(C)n(C(=O)c2ccc(-n3c(C)ccc3C)cc2)n1	broth dilution	ATCC10536	18 h	250 µg/mL
